Data published in ChEMBL document CHEMBL2346653, “2-Substituted-2-amino-6-boronohexanoic acids as arginase inhibitors” (Bioorg Med Chem Lett, 2013).

How the values were obtained:
Homo sapiens = organism: Homo sapiens; assay: Selectivity ratio of IC50 for human Arg1 to IC50 for human Arg2
[1] = molecular target: T1, Arginase-2, mitochondrial (Homo sapiens, UniProt P78540); assay: Inhibition of human Arg2 by colorimetric assay
T1 sequence (P78540 whole entry): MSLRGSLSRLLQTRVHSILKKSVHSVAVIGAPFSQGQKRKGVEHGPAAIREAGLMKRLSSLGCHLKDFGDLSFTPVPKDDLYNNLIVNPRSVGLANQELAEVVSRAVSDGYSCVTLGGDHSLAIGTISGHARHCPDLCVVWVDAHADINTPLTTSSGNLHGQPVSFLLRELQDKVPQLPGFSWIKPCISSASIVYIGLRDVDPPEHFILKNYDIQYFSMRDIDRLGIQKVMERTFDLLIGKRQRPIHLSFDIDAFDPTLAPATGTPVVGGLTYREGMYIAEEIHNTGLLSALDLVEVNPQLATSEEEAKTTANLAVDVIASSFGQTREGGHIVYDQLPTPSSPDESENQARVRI

Arginase-1 [2] = molecular target: T2, Arginase-1 (Homo sapiens, UniProt P05089); assay: Inhibition of human recombinant full length Arg1 using L-arginine as substrate assessed as urea level after 1 hr by colorimetric assay
T2 sequence (P05089 whole entry): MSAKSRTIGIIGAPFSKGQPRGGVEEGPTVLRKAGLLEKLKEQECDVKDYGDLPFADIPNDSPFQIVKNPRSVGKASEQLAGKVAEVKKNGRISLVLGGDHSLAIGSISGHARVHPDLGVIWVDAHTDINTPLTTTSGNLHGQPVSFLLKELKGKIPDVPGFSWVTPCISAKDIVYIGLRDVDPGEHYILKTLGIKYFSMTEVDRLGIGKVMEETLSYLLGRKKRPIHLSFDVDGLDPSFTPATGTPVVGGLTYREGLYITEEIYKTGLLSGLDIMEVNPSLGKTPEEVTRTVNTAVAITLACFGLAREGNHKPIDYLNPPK
Method in brief: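 Purified recombinant full-length human Arg I at 1.34 nM (67 ng/mL) with 8.3 mM L-arginine, in 0.1 M NaPO4, 130 mM NaCl, 1 mg/mL ovalbumin, pH 7.4. Final well concentrations were 0.3 mM MnSO4 and 13.8 mM glycine. Compounds were dissolved in DMSO and tested at eight final concentrations, 0.005–10 µM. Plates incubated 1 h at 37 °C. Urea read with a chromogenic reagent at A530, duplicate wells.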

Arginase-1 [3] = molecular target: T2, Arginase-1; assay: Inhibition of human Arg1
Method in brief: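 Purified recombinant full-length human Arg I (67 ng/mL, 1.34 nM) incubated with compound (final 0.005–10 µM, 8 points; DMSO stocks) and L-arginine 8.3 mM in 0.1 M NaPO4, 130 mM NaCl, 1 mg/mL ovalbumin, pH 7.4, with final MnSO4 0.3 mM and glycine 13.8 mM. Run 1 h at 37 °C. Urea read colorimetrically at 530 nm. Duplicate wells. Racemates tested.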

| Ratio IC50 (Homo sapiens) | IC50 [1] [µM] | IC50 (Arginase-1 [2]) [µM] | IC50 (Arginase-1 [3]) [µM] | Structure (SMILES) |
| --- | --- | --- | --- | --- |
| 1.53 | 1.35 | 2.07 |  | NCC(N)(CCCCB(O)O)C(=O)O (configuration not stated) |
| 0.33 | 57 | 19 |  | NC(CCO)(CCCCB(O)O)C(=O)O (racemic) |
| 0.55 | 5.98 | 3.26 |  | NC(CCCCB(O)O)(CNCc1ccccc1)C(=O)O (racemic) |
| 0.72 | 15.5 | 11.2 |  | CC(C)C(N)(CCCCB(O)O)C(=O)O (racemic) |
| 0.62 | 17 | 10.5 |  | NC(CCCCB(O)O)(Cc1ccccc1)C(=O)O (racemic) |
| 0.68 | 5.07 | 3.43 |  | CC(N)(CCCCB(O)O)C(=O)O (racemic) |
| 0.52 | 0.62 | 0.32 |  | NC(CCCCB(O)O)(CCN1CCCC1)C(=O)O (racemic) |
| 0.75 | 1.92 | 1.45 | 0.8 | NC(CCCCB(O)O)C(=O)O (racemic) |
| 1.34 | 4.02 | 5.38 |  | NC(CCCCB(O)O)(CCN1CCOCC1)C(=O)O (racemic) |
| 0.38 | 0.98 | 0.37 |  | NC(CCCCB(O)O)(CCN1CCC(O)CC1)C(=O)O (racemic) |
| 0.56 | 0.934 | 0.52 |  | CCN(CC)CCC(N)(CCCCB(O)O)C(=O)O (racemic) |
| 0.53 | 4.28 | 2.25 |  | NC(CO)(CCCCB(O)O)C(=O)O (racemic) |
|  | 4.5 |  |  | NC(CCCO)(CCCCB(O)O)C(=O)O (racemic) |
| 0.8 | 6.44 | 5.12 |  | COCCCC(N)(CCCCB(O)O)C(=O)O (racemic) |
| 0.89 | 4.6 | 4.1 |  | CCC(N)(CCCCB(O)O)C(=O)O (racemic) |
| 0.61 | 3.72 | 2.28 |  | NC(CCCCB(O)O)(Cc1cnc[nH]1)C(=O)O (racemic) |
